{
  "source": "ChEMBL document CHEMBL1123566",
  "about": "“Synthesis and cardiac electrophysiological activity of 2- and 3-[(substituted phenyl)alkyl]quinuclidines. Structure-activity relationships” (1987)",
  "key": {"Canis familiaris [1]": {"organism": "Canis familiaris", "assay": "In vitro electrophysiological evaluation in canine cardiac ventricular muscle reported as maximum % change for functional refractory period (FRP) at 0.1-30 uM concentration range", "parameters": "species or system Canis lupus familiaris, Muscle tissue", "procedure,_shortened": "(§1)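 Canine right ventricle and papillary muscle strips in oxygenated Tyrode's solution, fitted with stimulating and recording electrodes. The extra-stimulus conduction-interval method was adapted for in vitro use. FRP and CT were read from a conduction-interval curve before and after various compound concentrations, and expressed as percent change from control. Compounds were taken from 10 mM deionized-water stock into Tyrode's. Each strip was used once as its own control.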"}, "Canis familiaris [2]": {"organism": "Canis familiaris", "assay": "(§2) In vitro electrophysiological evaluation in canine cardiac Purkinje fibres reported as % change for action potential duration at 0.1-100 uM concentration range", "assay_type": "functional, Canis lupus familiaris, Purkinje fiber", "procedure,_shortened": "(§3)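 Canine cardiac Purkinje fibres, intracellular microelectrode recording, paced at a basic cycle length of 1 s. APD95 and Vmax read simultaneously. Compound: 10 mM stock in deionized water, diluted into Tyrode's solution, tested over the stated concentration range. Each fibre used once as its own control. Result is % change from control, given at 10 µM or as the maximum with its concentration. M = <10% decrease or an increase in Vmax.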"}, "Canis familiaris [3]": {"organism": "Canis familiaris", "assay": "In vitro electrophysiological evaluation in canine cardiac Purkinje fibres reported as percent change Vmax concentration range of 0.1-100 uM", "assay_type": "functional", "conditions": "Canis lupus familiaris; Purkinje fiber", "procedure,_shortened": "as §3"}, "Canis familiaris [4]": {"organism": "Canis familiaris", "assay": "In vitro electrophysiological evaluation in canine cardiac ventricular muscle reported as % change for conduction time(CT) at 0.1-100 uM concentration range; Minimal (<IO%increase or a decrease in CT)", "assay_type": "functional, Canis lupus familiaris, Muscle tissue"}, "Canis familiaris [5]": {"organism": "Canis familiaris", "assay": "In vitro electrophysiological evaluation in canine cardiac Purkinje fibres reported as percent change Vmax concentration range of 0.1-100 uM; Minimal (<IO%increase or a decrease in CT)", "assay_type": "functional", "conditions": "Canis lupus familiaris; Purkinje fiber", "procedure,_shortened": "as §3"}, "Canis familiaris [6]": {"organism": "Canis familiaris", "assay": "In vitro electrophysiological activity in canine cardiac Purkinje fibres given as maximum % change for action potential duration at 100 uM concentration", "assay_type": "functional, Canis lupus familiaris, Purkinje fiber", "procedure,_shortened": "(§4)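 Canine cardiac Purkinje fibres, intracellular recording at 1 s basic cycle length, over cumulative concentration ranges. Compound 10 mM stock in deionized water diluted into Tyrode's. Each fibre used once as its own control. Value is the maximum % change from control in APD at 95% repolarization, with the concentration where it occurred; both values given if a biphasic response (>20% reversal) occurred.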"}, "Canis familiaris [7]": {"organism": "Canis familiaris", "assay": "as §2", "assay_type": "functional, Canis lupus familiaris, Purkinje fiber", "procedure,_shortened": "as §3", "remark": "listed apart in the source"}, "Canis familiaris [8]": {"organism": "Canis familiaris", "assay": "In vitro electrophysiological evaluation in canine cardiac ventricular muscle reported as maximum % change for conduction time(CT) at 0.1-30 uM concentration range", "assay_type": "functional, Canis lupus familiaris, Muscle tissue", "procedure,_shortened": "as §1"}, "Canis familiaris [9]": {"organism": "Canis familiaris", "assay": "In vitro electrophysiological activity in canine cardiac Purkinje fibres given as maximum % change for action potential duration at 10 uM concentration", "assay_type": "functional, Canis lupus familiaris, Purkinje fiber", "procedure,_shortened": "as §4"}, "Canis familiaris [10]": {"organism": "Canis familiaris", "assay": "In vitro electrophysiological evaluation in canine cardiac ventricular muscle reported as % change for conduction time(CT) at 0.1-30 uM concentration range; Minimal (<IO%increase or a decrease in CT)", "assay_type": "functional, Canis lupus familiaris, Muscle tissue"}, "Canis familiaris [11]": {"organism": "Canis familiaris", "assay": "In vitro electrophysiological evaluation in canine cardiac ventricular muscle reported as % change for the functional refractory period (FRP) concentration range of 0.1-100 uM", "parameters": "species or system Canis lupus familiaris, Muscle tissue", "procedure,_shortened": "as §1"}, "Canis familiaris [12]": {"organism": "Canis familiaris", "assay": "In vitro electrophysiological activity in canine cardiac Purkinje fibres given as maximum % change for action potential duration at 0.1-100 uM concentration", "assay_type": "functional, Canis lupus familiaris, Purkinje fiber", "procedure,_shortened": "as §4"}, "Canis familiaris [13]": {"organism": "Canis familiaris", "assay": "In vitro electrophysiological evaluation in canine cardiac ventricular muscle reported as maximum % change for conduction time(CT) at 0.1-30 uM concentration range; Minimal (<IO%increase or a decrease in CT)", "assay_type": "functional, Canis lupus familiaris, Muscle tissue", "procedure,_shortened": "as §1"}, "Canis familiaris [14]": {"organism": "Canis familiaris", "assay": "In vitro electrophysiological evaluation in canine cardiac ventricular muscle reported as maximum % change for conduction time(CT) at 0.1-100 uM concentration range", "assay_type": "functional, Canis lupus familiaris, Muscle tissue", "procedure,_shortened": "as §1"}, "Canis familiaris [15]": {"organism": "Canis familiaris", "assay": "In vitro electrophysiological evaluation in canine cardiac ventricular muscle reported as maximum % change for functional refractory period (FRP) at 0.1-100 uM concentration range", "parameters": "species or system Canis lupus familiaris, Muscle tissue"}, "Canis familiaris [16]": {"organism": "Canis familiaris", "assay": "In vitro electrophysiological evaluation in canine cardiac ventricular muscle reported as % change for the functional refractory period (FRP) concentration range of 0.1-30 uM", "parameters": "species or system Canis lupus familiaris, Muscle tissue", "procedure,_shortened": "as §1"}, "Canis familiaris [17]": {"organism": "Canis familiaris", "assay": "In vitro electrophysiological evaluation in canine cardiac ventricular muscle reported as % change for the functional refractory period (FRP) at 10 uM at concentration range of 0.1-100 uM", "parameters": "species or system Canis lupus familiaris, Muscle tissue", "procedure,_shortened": "as §1"}, "Canis familiaris [18]": {"organism": "Canis familiaris", "assay": "In vitro electrophysiological evaluation in canine cardiac Purkinje fibres reported as % change for action potential duration at a concentration of 10 uM", "assay_type": "functional, Canis lupus familiaris, Purkinje fiber", "procedure,_shortened": "as §3"}, "Canis familiaris [19]": {"organism": "Canis familiaris", "assay": "In vitro electrophysiological evaluation in canine cardiac ventricular muscle reported as maximum % change for conduction time(CT) at 0.1-100 uM concentration range; Minimal (<10% decrease or increase in CT).", "assay_type": "functional, Canis lupus familiaris, Muscle tissue", "procedure,_shortened": "as §1"}, "Canis familiaris [20]": {"organism": "Canis familiaris", "assay": "In vitro electrophysiological evaluation in canine cardiac Purkinje fibres reported as % change for action potential duration at 10 uM at 1-100 uM concentration range", "assay_type": "functional, Canis lupus familiaris, Purkinje fiber", "procedure,_shortened": "as §3"}, "Canis familiaris [21]": {"organism": "Canis familiaris", "assay": "In vitro electrophysiological evaluation in canine cardiac ventricular muscle reported as % change for conduction time(CT) at 10 uM at 1-100 uM concentration range; Minimal (<10% decrease or increase in CT).", "assay_type": "functional, Canis lupus familiaris, Muscle tissue"}, "Canis familiaris [22]": {"organism": "Canis familiaris", "assay": "In vitro electrophysiological evaluation in canine cardiac ventricular muscle reported as maximum % change for conduction time(CT) at 0.1-100 uM concentration range; concentration at which it occurred is 100 uM", "assay_type": "functional, Canis lupus familiaris, Muscle tissue", "procedure,_shortened": "as §1"}, "Canis familiaris [23]": {"organism": "Canis familiaris", "assay": "In vitro electrophysiological activity in canine cardiac occurred is 100 uM.", "assay_type": "functional, Canis lupus familiaris, Heart"}, "Canis familiaris [24]": {"organism": "Canis familiaris", "assay": "In vitro electrophysiological evaluation in canine cardiac ventricular muscle reported as maximum % change for functional refractory period (FRP) at 1-100 uM concentration range; concentration at which it occurred is 100 uM", "parameters": "species or system Canis lupus familiaris, Muscle tissue", "procedure,_shortened": "as §1"}, "Canis familiaris [25]": {"organism": "Canis familiaris", "assay": "In vitro electrophysiological activity in canine cardiac occurred is 10 uM.", "assay_type": "functional, Canis lupus familiaris, Heart"}, "Canis familiaris [26]": {"organism": "Canis familiaris", "assay": "In vitro electrophysiological evaluation in canine cardiac ventricular muscle reported as maximum % change for conduction time(CT) at 1-100 uM concentration range; concentration at which it occurred is 100 uM", "assay_type": "functional, Canis lupus familiaris, Muscle tissue", "procedure,_shortened": "as §1"}, "Canis familiaris [27]": {"organism": "Canis familiaris", "assay": "In vitro electrophysiological evaluation in canine cardiac occurred is 100 uM", "assay_type": "functional", "conditions": "Canis lupus familiaris; Heart"}, "Canis familiaris [28]": {"organism": "Canis familiaris", "assay": "In vitro electrophysiological evaluation in canine cardiac Purkinje fibres reported as percent change Vmax at 10 uM at concentration range of 1-100 uM", "assay_type": "functional", "conditions": "Canis lupus familiaris, Purkinje fiber", "procedure,_shortened": "as §3"}, "Canis familiaris [29]": {"organism": "Canis familiaris", "assay": "In vitro electrophysiological evaluation in canine cardiac ventricular muscle reported as % change for the functional refractory period (FRP) at 10 uM at concentration range of 1-100 uM", "parameters": "species or system Canis lupus familiaris, Muscle tissue", "procedure,_shortened": "as §1"}, "Canis familiaris [30]": {"organism": "Canis familiaris", "assay": "In vitro electrophysiological evaluation in canine cardiac ventricular muscle reported as % change for conduction time(CT) at 10 uM at 0.1-100 uM concentration range; Minimal (<10% decrease or increase in CT).", "assay_type": "functional, Canis lupus familiaris, Muscle tissue"}, "Canis familiaris [31]": {"organism": "Canis familiaris", "assay": "In vitro electrophysiological evaluation in canine cardiac ventricular muscle reported as maximum % change for functional refractory period (FRP) at 0.1-100 uM concentration range; concentration at which it occurred is 100 uM", "parameters": "species or system Canis lupus familiaris, Muscle tissue", "procedure,_shortened": "as §1"}},
  "note": "Where “and” joins values, the source holds several entries; their conditions need not be identical. Equal values may be shown once.",
  "data": [
    {"compound": "CCCCCCC[N+]12CCC(CC1)C(=O)C2CCCc1ccc(Cl)cc1.O=P([O-])(O)O", "note": "(stereo unspecified)", "values": [
      {"measurement": "FRP", "setting": "Canis familiaris [1]", "result": "29% and 27%"},
      {"measurement": "APD95", "setting": "Canis familiaris [2]", "result": 9, "unit": "%"},
      {"measurement": "Vmax", "setting": "Canis familiaris [3]", "result": "-18% and -15%"},
      {"measurement": "CT", "setting": "Canis familiaris [4]", "result": "<10", "unit": "%"},
      {"measurement": "Vmax", "setting": "Canis familiaris [5]", "result": "< 10", "unit": "%"},
      {"measurement": "APD95", "setting": "Canis familiaris [6]", "result": "13% and 12% and 9%"},
      {"measurement": "APD95", "setting": "Canis familiaris [7]", "result": "38% and 69% and 35%"},
      {"measurement": "CT", "setting": "Canis familiaris [8]", "result": 17, "unit": "%"},
      {"measurement": "APD95", "setting": "Canis familiaris [9]", "result": "38% and 69% and 35%"},
      {"measurement": "CT", "setting": "Canis familiaris [10]", "result": "<10", "unit": "%"},
      {"measurement": "FRP", "setting": "Canis familiaris [11]", "result": 5, "unit": "%"},
      {"measurement": "APD95", "setting": "Canis familiaris [12]", "result": 9, "unit": "%"},
      {"measurement": "CT", "setting": "Canis familiaris [13]", "result": "<10", "unit": "%"},
      {"measurement": "CT", "setting": "Canis familiaris [14]", "result": 31, "unit": "%"},
      {"measurement": "FRP", "setting": "Canis familiaris [15]", "result": 10, "unit": "%"},
      {"measurement": "FRP", "setting": "Canis familiaris [16]", "result": "26% and 22%"}
    ]},
    {"compound": "CCOC(=O)C(CC1C(=O)C2CCN1CC2)C(=O)c1ccc(Cl)c(NS(C)(=O)=O)c1.Cl", "note": "(stereo unspecified)", "values": [
      {"measurement": "FRP", "setting": "Canis familiaris [17]", "result": "5% and -7% and 6%"},
      {"measurement": "APD95", "setting": "Canis familiaris [18]", "result": 9, "unit": "%"},
      {"measurement": "CT", "setting": "Canis familiaris [19]", "result": "<10", "unit": "%"},
      {"measurement": "APD95", "setting": "Canis familiaris [20]", "result": -4, "unit": "%"},
      {"measurement": "CT", "setting": "Canis familiaris [21]", "result": "<10", "unit": "%"},
      {"measurement": "CT", "setting": "Canis familiaris [22]", "result": 12, "unit": "%"},
      {"measurement": "APD95", "setting": "Canis familiaris [23]", "result": -16, "unit": "%"},
      {"measurement": "FRP", "setting": "Canis familiaris [24]", "result": 15, "unit": "%"},
      {"measurement": "APD95", "setting": "Canis familiaris [25]", "result": 9, "unit": "%"},
      {"measurement": "CT", "setting": "Canis familiaris [26]", "result": 14, "unit": "%"},
      {"measurement": "Vmax", "setting": "Canis familiaris [27]", "result": "-19% and -21%"},
      {"measurement": "Vmax", "setting": "Canis familiaris [28]", "result": "-11% and -10%"},
      {"measurement": "FRP", "setting": "Canis familiaris [29]", "result": 10, "unit": "%"},
      {"measurement": "CT", "setting": "Canis familiaris [30]", "result": "<10", "unit": "%"},
      {"measurement": "FRP", "setting": "Canis familiaris [31]", "result": "12% and 5% and 14%"}
    ]}
  ]
}
